The target in one test is Carbonic anhydrase 9 (Homo sapiens, UniProt Q16790). The test is described as follows: Inhibition of human recombinant carbonic anhdydrase-9 expressed in Escherichia coli pre-incubated for 6 hrs by stopped-flow CO2 hydration assay.
In test [1] the test system is HT-29. Kind of test: Cytotoxicity against human HT-29 cells assessed as reduction in cell viability at 100 uM incubated for 72 hrs under normoxic conditions by MTT assay. Format: functional, cell-based. The method, boiled down:
(§1)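 HT-29 cells were grown in high-glucose DMEM with 20% FBS at 37 °C and plated at 1 × 10^4/well. After 24 h they were exposed to 0, 30, 100 or 300 μM for 16, 48 or 72 h in normoxia (20% O2, air, 5% CO2). Washed cells got 1 mg/mL MTT for 30 min at 37 °C, formazan was dissolved in DMSO and A550 read. Untreated set at 100%. Quadruplicates, ≥3 cell batches; mean ± SEM.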

Test [2] concerns HT-29. The test is described as follows: Cytotoxicity against human HT-29 cells assessed as reduction in cell viability at 100 uM incubated for 72 hrs under hypoxic conditions by MTT assay. It is filed as functional, cell-based. The method, boiled down: (§2)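 Cells were kept in high-glucose DMEM with 20% FBS at 37 °C, seeded at 1 × 10^4/well and treated 24 h later at 0–300 μM (0, 30, 100, 300) for 16, 48 or 72 h. Incubation was in a hypoxic chamber (0.1% O2, 5% CO2, residual N2). Viability was measured by MTT (1 mg/mL, 30 min, 37 °C), with DMSO-solubilized formazan read at 550 nm and expressed against untreated control = 100%. Mean ± SEM of three experiments.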
(Tetrazolium dyes change colour on reduction, which living cells bring about.)

A further test deals with Carbonic anhydrase 2 (Homo sapiens, UniProt P00918). The test is described as follows: Inhibition of human recombinant carbonic anhdydrase-2 expressed in Escherichia coli pre-incubated for 6 hrs by stopped-flow CO2 hydration assay.
The target in another test is Carbonic anhydrase 1 (Homo sapiens, UniProt P00915). The test is described as follows: Inhibition of human recombinant carbonic anhdydrase-1 expressed in Escherichia coli pre-incubated for 6 hrs by stopped-flow CO2 hydration assay.
In test [3] the test system is HT-29. The test is described as follows: Cytotoxicity against human HT-29 cells assessed as reduction in cell viability at 30 to 300 uM incubated for 16 to 72 hrs under normoxic conditions by MTT assay. It is filed as functional, cell-based. The gist of the method: as §1
The subject of test [4] is HT-29. Kind of test: Cytotoxicity against human HT-29 cells assessed as reduction in cell viability at 30 to 300 uM incubated for 16 to 72 hrs under hypoxic conditions by MTT assay. Format: functional, cell-based. The gist of the method: as §2
The subject of test [5] is HT-29. Kind of test: Cytotoxicity against human HT-29 cells assessed as reduction in cell viability at 30 uM incubated for 16 hrs under normoxic conditions by MTT assay. Format: functional, cell-based. The method, boiled down:
as §1

Test [6] deals with HT-29. Kind of test: Cytotoxicity against human HT-29 cells assessed as cell viability at 100 uM incubated for 72 hrs under hypoxic conditions by MTT assay. Format: functional. To be noted: HT-29, 72 h, read-out: Activity. The method, boiled down: as §2
Test [7] has as its system HT-29. The test is described as follows: Cytotoxicity against human HT-29 cells assessed as reduction in cell viability at 300 uM incubated for 16 to 72 hrs under normoxic conditions by MTT assay. It is filed as functional, cell-based. The gist of the method: as §1
Test [8] has as its system HT-29. The test is described as follows: Cytotoxicity against human HT-29 cells assessed as cell viability at 100 uM incubated for 72 hrs under normoxic conditions by MTT assay. It is filed as functional. The conditions noted are these: HT-29, 72 h, read-out: Activity. The method, boiled down: as §1
The test system of test [9] is HT-29. Kind of test: Cytotoxicity against human HT-29 cells assessed as cell viability at 100 uM incubated for 48 hrs under normoxic conditions by MTT assay. It is filed as functional. The conditions noted are these: HT-29, 48 h, read-out: Activity. The method, boiled down: as §1
In test [10] the test system is HT-29. The test is described as follows: Cytotoxicity against human HT-29 cells assessed as cell viability at 30 uM incubated for 72 hrs under normoxic conditions by MTT assay. Format: functional. The conditions noted are these: HT-29, 72 h, read-out: Activity. The method, boiled down:
as §1

Test [11] has as its system HT-29. Kind of test: Cytotoxicity against human HT-29 cells assessed as cell viability at 100 uM incubated for 16 hrs under normoxic conditions by MTT assay. Format: functional. The conditions noted are these: HT-29, 16 h, read-out: Activity. The method, boiled down: as §1

What is called Ki is the equilibrium dissociation constant of an inhibitor or competing ligand from its target.

Molecules are shown by their SMILES. The source made the active and inactive calls. The rule behind the calls is not given here. Where only a bound is given, the exact number is not on record here.

Chain of Carbonic anhydrase 1 (P00915 whole entry): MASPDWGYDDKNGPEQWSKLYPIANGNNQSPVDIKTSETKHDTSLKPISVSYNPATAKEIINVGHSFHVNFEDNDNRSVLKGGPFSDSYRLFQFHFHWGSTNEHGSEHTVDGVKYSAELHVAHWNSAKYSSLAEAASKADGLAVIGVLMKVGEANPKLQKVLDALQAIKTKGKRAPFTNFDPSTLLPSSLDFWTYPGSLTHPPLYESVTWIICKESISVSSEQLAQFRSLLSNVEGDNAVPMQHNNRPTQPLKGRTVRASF

With `O=C(Nc1ccc2c(c1)C=CS(=O)(=O)O2)c1ccccc1Br`, the inhibition constant Ki at Carbonic anhydrase 9 is 0.0097 µM; at Carbonic anhydrase 2, greater than 10 µM; on Carbonic anhydrase 1, greater than 10 µM. For the same compound, the outcome in the test with HT-29 [1] and in the test with HT-29 [2] was Active.
`O=C(Nc1ccc2c(c1)C=CS(=O)(=O)O2)c1ccncc1`: the result in the test on HT-29 [3] and with HT-29 [4] was inactive. Moreover, the Ki on Carbonic anhydrase 9 was 0.0077 µM; on Carbonic anhydrase 2 it was greater than 10 µM; at Carbonic anhydrase 1 it was greater than 10 µM.
For the compound `N#Cc1ccc2c(c1)C=CS(=O)(=O)O2`, the values for the Ki on Carbonic anhydrase 9, at Carbonic anhydrase 2 and on Carbonic anhydrase 1 were 0.0338 µM, greater than 10 µM and greater than 10 µM, respectively.
Consider `O=C(Nc1ccc2c(c1)C=CS(=O)(=O)O2)c1ccco1`, for which the figures for the Ki at Carbonic anhydrase 9, at Carbonic anhydrase 2 and at Carbonic anhydrase 1 were 0.033 µM, greater than 10 µM and greater than 10 µM, respectively.
For `CC(C)(C)C(=O)Nc1ccc2c(c1)C=CS(=O)(=O)O2`, the Ki is 0.0056 µM at Carbonic anhydrase 9, greater than 10 µM on Carbonic anhydrase 2 and greater than 10 µM on Carbonic anhydrase 1.
With `O=C(Nc1ccc2c(c1)C=CS(=O)(=O)O2)c1cccs1`, the Ki at Carbonic anhydrase 9 was 0.0295 µM; on Carbonic anhydrase 2, greater than 10 µM; at Carbonic anhydrase 1, greater than 10 µM.
On to `CC(=O)Nc1ccc2c(c1)C=CS(=O)(=O)O2`, for which the Ki on Carbonic anhydrase 9 is 0.0172 µM; on Carbonic anhydrase 2, greater than 10 µM; at Carbonic anhydrase 1, greater than 10 µM.
Turning to `O=C(Cc1ccccc1)Nc1ccc2c(c1)C=CS(=O)(=O)O2`, the Ki on Carbonic anhydrase 9 was 0.0813 µM; at Carbonic anhydrase 2, greater than 10 µM; at Carbonic anhydrase 1 it was greater than 10 µM.
Turning to `Cc1ccc(C(=O)Nc2ccc3c(c2)C=CS(=O)(=O)O3)cc1`, the Ki on Carbonic anhydrase 9 was 0.009 µM; on Carbonic anhydrase 2 it was greater than 10 µM; at Carbonic anhydrase 1, greater than 10 µM.
On to `COc1ccc2c(c1)C=CS(=O)(=O)O2`, for which the values for the Ki on Carbonic anhydrase 9, at Carbonic anhydrase 2 and on Carbonic anhydrase 1 were 0.0421 µM, greater than 10 µM and greater than 10 µM, respectively.
For the compound `O=C(Nc1ccc2c(c1)C=CS(=O)(=O)O2)c1cccnc1`, the figures for the Ki at Carbonic anhydrase 9, at Carbonic anhydrase 2 and at Carbonic anhydrase 1 were 0.0105 µM, greater than 10 µM and greater than 10 µM, respectively.
Consider `O=C(Nc1ccc2c(c1)C=CS(=O)(=O)O2)c1ccccc1`, for which the outcome in the test on HT-29 [5] was Active. Moreover, the viability at 100 µM with HT-29 [6] is 35%; in the test on HT-29 [8] it was 40%; with HT-29 [9], 60%; with HT-29 [11] it was 52%. Moreover, in the test with HT-29 [7], the result was inactive. Besides, the Ki at Carbonic anhydrase 9 is 0.0066 µM; at Carbonic anhydrase 2, greater than 10 µM; at Carbonic anhydrase 1, greater than 10 µM. Besides, the viability at 30 µM in the test with HT-29 [10] is 43%.
As for `O=C(Nc1ccc2c(c1)C=CS(=O)(=O)O2)c1ccccc1I`, the Ki at Carbonic anhydrase 9 is 0.0091 µM; on Carbonic anhydrase 2, greater than 10 µM; on Carbonic anhydrase 1 it was greater than 10 µM.
For the compound `C[N+](C)(C)c1ccc2c(c1)C=CS(=O)(=O)O2`, the outcome in the test with HT-29 [3] and in the test on HT-29 [4] was inactive. Moreover, the Ki at Carbonic anhydrase 9 was 0.0096 µM; at Carbonic anhydrase 2, greater than 10 µM; at Carbonic anhydrase 1, greater than 10 µM.

The values are drawn from ChEMBL document CHEMBL3425425, “6-Substituted sulfocoumarins are selective carbonic anhdydrase IX and XII inhibitors with significant cytotoxicity against colorectal cancer cells” (J Med Chem, 2015).
